As a reminder, the Kd is the free concentration of one partner at which half of the binding sites on the other are occupied at equilibrium, for simple one-to-one binding. Low values mean higher affinity, high ones lower affinity.

The record followed here is article PMC8178754 (The Journal of Cell Biology, 2021).

The test system of assay [1] is ctf3-2A cells. As to the kind of experiment: Spot assay, growth of mutant strains under chemical stress. The class given is cell-based, yeast. The settings on record: 10-fold serial dilutions, 30°C, 2 or 3 d; effects modest. In short, it runs like this: (§1)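 Strains were built by lithium acetate integration of PCR products and verified by sequencing or PCR. Cells were grown in YPD to OD600 ~1 and diluted to OD600 0.2. 10-fold serial dilutions in sterile water, 5 µl each, were spotted on YPD or YPD with hydroxyurea at indicated concentrations. Plates were incubated 2 or 3 d at 30°C, then imaged.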

The test system of assay [2] is ctf3-2A ulp2–SIM-3A double mutant cells. The description is as above. The settings on record: 10-fold serial dilutions, 30°C, 2 or 3 d. The class given is cell-based, yeast. In short, it runs like this: as §1
Assay [3] relates to cells lacking both Ulp2–kinetochore interactions (KIM-Ctf3 and SIM-SUMO). As to the kind of experiment: Growth under chemical stress, cells lacking both Ulp2–kinetochore interactions. The settings on record: KIM-Ctf3 and SIM-SUMO interactions both absent. The class given is cell-based, yeast. In short, it runs like this:
as §1

Assay [4] has as its system ulp2–KIM-3A and ctf3-2A cells. The experiment in a line: Spot assay, growth of mutant strains under chemical stress. The class given is cell-based, yeast. The settings on record: YPD + hydroxyurea; 10-fold dilution series. In short, it runs like this:
as §1

For assay [5], the system named is Ctf3-2A (Ctf3–R594A,K596A). The experiment in a line: GST pulldown with Ctf3-2A. Conditions: Fig. S2 A, 20 mM Tris, pH 8.5, 150 mM NaCl. Type of assay: binding, yeast.
For assay [6], the system named is Ctf3. As to the kind of experiment: GST-Ulp2-KIM pulldown from yeast cell extracts, Ctf3. Conditions: immobilized GST-Ulp2-KIM as bait; anti–Protein A blot. The class given is binding.
The target in assay [7] is T1, Ctf3 complex (Ctf3, Mcm16, Mcm22) (yeast, UniProt Q12748;Q12262;P47167). The experiment in a line: fluorescence polarisation. Background: In fluorescence polarisation assays a small probe gives low polarisation when free and higher when bound to something large.
Assay [8] concerns the target T1, Ctf3 complex (Ctf3, Mcm16, Mcm22). The experiment in a line: pull-down.

T1 sequence (Q12748 whole entry, chain 1 of 3): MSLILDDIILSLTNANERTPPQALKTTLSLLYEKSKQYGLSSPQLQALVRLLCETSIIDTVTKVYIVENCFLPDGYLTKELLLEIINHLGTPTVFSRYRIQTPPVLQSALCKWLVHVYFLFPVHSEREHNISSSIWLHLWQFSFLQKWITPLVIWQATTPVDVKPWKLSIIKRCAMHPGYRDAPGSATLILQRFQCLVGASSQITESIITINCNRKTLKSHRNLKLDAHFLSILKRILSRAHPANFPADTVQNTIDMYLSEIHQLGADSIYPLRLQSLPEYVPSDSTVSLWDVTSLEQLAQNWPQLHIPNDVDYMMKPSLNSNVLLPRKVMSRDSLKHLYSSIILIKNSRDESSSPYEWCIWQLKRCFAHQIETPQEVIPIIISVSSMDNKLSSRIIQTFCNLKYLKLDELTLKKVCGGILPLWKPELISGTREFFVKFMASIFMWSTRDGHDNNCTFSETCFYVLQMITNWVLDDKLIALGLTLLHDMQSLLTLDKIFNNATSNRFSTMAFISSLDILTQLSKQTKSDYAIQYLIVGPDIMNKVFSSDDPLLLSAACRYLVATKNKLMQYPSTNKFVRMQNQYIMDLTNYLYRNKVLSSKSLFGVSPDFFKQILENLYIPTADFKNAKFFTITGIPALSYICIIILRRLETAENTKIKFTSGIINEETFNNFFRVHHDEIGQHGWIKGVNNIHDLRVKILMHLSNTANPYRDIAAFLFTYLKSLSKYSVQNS
T1 sequence (Q12262 whole entry, chain 2 of 3): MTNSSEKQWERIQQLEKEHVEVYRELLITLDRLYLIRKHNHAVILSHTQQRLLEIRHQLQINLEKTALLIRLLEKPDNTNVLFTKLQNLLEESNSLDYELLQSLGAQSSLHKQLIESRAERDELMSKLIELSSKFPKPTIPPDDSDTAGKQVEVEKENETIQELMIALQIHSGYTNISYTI
T1 sequence (P47167 whole entry, chain 3 of 3): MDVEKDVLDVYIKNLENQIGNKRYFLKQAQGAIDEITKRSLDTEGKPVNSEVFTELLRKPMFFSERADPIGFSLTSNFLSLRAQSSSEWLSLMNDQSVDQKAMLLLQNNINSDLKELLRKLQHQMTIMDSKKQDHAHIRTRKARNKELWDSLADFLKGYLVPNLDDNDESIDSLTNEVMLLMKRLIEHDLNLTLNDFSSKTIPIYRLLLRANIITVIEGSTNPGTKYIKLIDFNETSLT

Consider `CCCCNC(=O)n1c(NC(=O)OC)nc2ccccc21` [benomyl], for which, in assay [1], the “sensitivity of ctf3-2A cells” value is “sensitizes cells to hydroxyurea and benomyl”. Further, the “sensitivity of ctf3-2A ulp2–SIM-3A double mutant cells” value in assay [2] was “pronounced”. The “viability/sensitivity of cells lacking both Ulp2–kinetochore interactions” value in assay [3] was “Compromised viability”.

`NC(=O)NO` [hydroxyurea]: the “sensitivity of ctf3-2A cells” value in assay [1] is “sensitizes cells to hydroxyurea”. Moreover, the “sensitivity of ctf3-2A ulp2–SIM-3A double mutant cells” value in assay [2] is given as “pronounced”. Besides, the “sensitivity of ulp2–KIM-3A and ctf3-2A cells” value in assay [4] was “elevated sensitivity”. Also, the “viability/sensitivity of cells lacking both Ulp2–kinetochore interactions” value in assay [3] is “much more sensitive”.

B1: GST-Ulp2-KIM: GST fusion of the Ulp2 kinetochore interaction motif (KIM) (protein)
chain: MSARKRKFNSLKPLDTLNSSRASSPRSSASLPPKRYNTFRKDPKIVDHLNNASTKDFLPVLSMNSESKRQIELSDNDVDNNDEGEGVNSGCSDQDFEPLQSSPLKRHSSLKSTSNGLLFQMSNNLGNGSPEPAVASTSPNGSIISTKLNLNGQFSCVDSKTLRIYRHKAPCIMTFVSDHNHPKFSLYFQQSVIYNSQVNLLDDVELIILDKKNSFMAIILKDLKKVKMILDVNNSSININTNILIWSTASSASNKKIKSIKRFLLMSYSSSIKVEILDHKEQILERLKHLIHPISSSSPSLNMERAINSTKNAFDSLRLKKTKLSTNDDESPQIHTHFLSNKPHGLQSLTKRTRIASLGKKEHSISVPKSNISPSDFYNTNGTETLQSHAVSQLRRSNRFKDVSDPANSNSNSEFDDATTEFETPELFKPSLCYKFNDGSSYTITNQDFKCLFNKDWVNDSILDFFTKFYIESSIEKSIIKREQVHLMSSFFYTKLISNPADYYSNVKKWVNNTDLFSKKYVVIPINISYHWFSCIITNLDAILDFHQNKDKNDAINSDEISINNPLVNILTFDSLRQTHSREIDPIKEFLISYALDKYSIQLDKTQIKMKTCPVPQQPNMSDCGVHVILNIRKFFENPVETIDVWKNSKIKSKHFTAKMINKYFDKNERNSARKNLRHTLKLLQLNYISYLKKENLYEEVMQMEEKKSTNINNNENYDDDDEEIQIIENIDQSSKDNNAQLTSEPPCSRSSSISTTEREPTELHNSVVRQPTGEIITDNEDPVRAASPETASVSPPIRHNILKSSSPFISESANETEQEEFTSPYFGRPSLKTRAKQFEGVSSPIKNDQALSSTHDIMMPSPKPKRIYPSKKIPQLSSHVQSLSTDSMERQSSPNNTNIVISDTEQDSRLGVNSESKNTSGIVNRDDSDVNLIGSSLPNVAEKNHDNTQESNGNNDSLGKILQNVDKELNEKLVDIDDVAFSSPTRGIPRTSATSKGSNAQLLSNYGDENNQSQDSVWDEGRDNPILLEDEDP
On to B1, for which the “Ulp2–KIM interaction with Ctf3-2A in pulldown” value in assay [5] was “Ctf3-2A does not support the Ulp2–KIM interaction”.

B2: Ulp2: nuclear enzyme that removes SUMO chains from modified substrates; in pulldown represented by GST-Ulp2-KIM bait (protein, UniProt P40537 1-1034, looked up)
Ubiquitin-like-specific …: B1 chain
For the molecule B2, the “pulldown of Ctf3 from yeast cell extract” value in assay [6] was “Ctf3, but not Ctf3-2A, binds Ulp2”. Consider DDSDVNLIGSS (FITC-AHA on the N-terminus (FITC-AHA-DDSDVNLIGSS)) [FITC-Ulp2-KIM peptide (Ulp2-927-937)], for which the Kd in assay [7] is around 900 nM.

As for DDSDVNLIGSS [GST-Ulp2-927-937], in assay [8], the binding result is “binds”. ADSDVNLIGSS [GST-Ulp2-KIM 1DA-1 (Ulp2-D927A)]: the binding result in assay [8] was “binds”. With DDSDVALIGSS [GST-Ulp2-927-937 N932A], in assay [8], the binding result is “binds”.
